Results taken from ChEMBL document CHEMBL1123672, “Structure-activity relationships of sparsomycin and its analogues. Inhibition of peptide bond formation in cell-free systems and of L1210 and bacterial cell growth” (J Med Chem, 1987).

What was measured:
Escherichia coli [1] = test: Ability to inhibit the peptide bond formation by puromycin reaction in Escherichia coli was determined; format: functional; conditions: read-out: ED50 (the source's name)
Escherichia coli [2] = test: Ability to inhibit the phenylalanine synthesis in Escherichia coli was determined; format: functional; conditions: read-out: ED50 (the source's name)
Outline: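 Poly(U)-directed [³H]Phe polymerization with E. coli MRE600 ribosomes ([…]) and S-100. The reaction was started with 30 μM [³H]Phe and run 30 min at 37 °C. TCA-insoluble counts were taken on glass-fiber filters. Averages of three experiments.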

Escherichia coli [3] = test: Ability to inhibit the peptide bond formation by fragment reaction in Escherichia coli was determined; format: functional; conditions: read-out: ED50 (the source's name)
Outline: (§1)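 Fragment reaction: ribosomes (1 mg/mL, from E. coli MRE600 or S. cerevisiae Y166) in 150 μL of 33 mM Tris-HCl pH 7.4, 270 mM KCl, 13 mM Mg acetate, with 2 mM puromycin, 1 pmol N-acetyl-[³H]Leu-ACCAC(U) donor (ribonuclease T1 fragment of N-acetyl-[³H]Leu-tRNA), 33% methanol and test drug; no mRNA or small subunit. Values are averages of three experiments.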

L1210 = test: Ability to inhibit the colony formation of leukemia L1210 cells in agar medium (0.3%) was determined; format: functional; conditions: Mus musculus, read-out: ID50 (the source's name)
Saccharomyces cerevisiae [4] = test: Ability to inhibit the peptide bond formation by fragment reaction in Saccharomyces cerevisiae was determined; format: functional; conditions: read-out: ED50 (the source's name); outline: as §1
Saccharomyces cerevisiae [5] = test: Ability to inhibit the phenylalanine synthesis in Saccharomyces cerevisiae was determined; format: functional; conditions: read-out: ED50 (the source's name)
Outline: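 Yeast (S. cerevisiae Y166) ribosomes and S-100 in the same poly(U)/[³H]Phe mix as the E. coli assay, with 20 mM creatine phosphate and 50 μg/mL creatine phosphokinase as the energy system. Incubation was 30 min at 30 °C. Cold 10% TCA precipitate was filter-counted. Averages of three experiments.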

[6] = Ability to inhibit the bacterial growth of Escherichia coli (MRE600) by 50% was determined.; format: functional; set-up: reference not given here
[7] = tested on: Saccharolobus solfataricus; test: Ability to inhibit the phenylalanine synthesis in Sulfolobus solfataricus was determined; format: functional; conditions: read-out: ED50 (the source's name)
[8] = (§2) Effect of butanol on inhibition of the fragment reaction in the presence of 10 uM of compound was determined; format: functional; conditions: in the assay text read “100 uM” for “10 uM”
Outline: (§3)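 Solvent comparison: the fragment reaction (ribosomes with puromycin acceptor and N-acetyl-[³H]Leu-ACCAC(U) donor, in Tris-HCl pH 7.4/KCl/Mg acetate buffer) was run with methanol, ethanol, 2-propanol or butanol as the required organic solvent. Read-out is percent inhibition at the fixed drug level given in each line; series A and B are separate experiments.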

[9] = (§4) Effect of 2-propanol on inhibition of the fragment reaction in the presence of 10 uM of compound was determined; format: functional; conditions: in the assay text read “100 uM” for “10 uM”; outline: as §3
[10] = (§5) Effect of ethanol on inhibition of the fragment reaction in the presence of 10 uM of compound was determined; format: functional; conditions: in the assay text read “100 uM” for “10 uM”; outline: as §3
[11] = (§6) Effect of methanol on inhibition of the fragment reaction in the presence of 10 uM of compound was determined; format: functional; conditions: in the assay text read “100 uM” for “10 uM”; outline: as §3
[12] = Ability to inhibit the bacterial growth of Escherichia coli (MRE600) by 50% was determined Activity represent the ratio of ED50 of sparsomycin to the ED50 of the compound; format: functional
Outline: (§7)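 Liquid culture: E. coli MRE600 was grown in LB plus 0.2% glucose to A560 0.1, then 1-mL aliquots were incubated with drug 4 h at 37 °C. Growth was stopped with 0.1% sodium azide and A550 read; drug-free medium counts as 100%. ED50 (μM) is the dose giving 50% growth; the value reported is sparsomycin ED50/analogue ED50.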

[13] = as §4; outline: as §3
[14] = as §2; outline: as §3
[15] = as §5; outline: as §3
[16] = as §6; outline: as §3
[17] = Effect of 2-propanol on inhibition of the fragment reaction in the presence of 10 uM of compound was determined from Expt-A; outline: as §3
[18] = Effect of 2-propanol on inhibition of the fragment reaction in the presence of 20 uM of compound was determined from Expt-B; outline: as §3
[19] = Effect of butanol on inhibition of the fragment reaction in the presence of 10 uM of compound was determined from Expt-A; outline: as §3
[20] = Effect of ethanol on inhibition of the fragment reaction in the presence of 10 uM of compound was determined from Expt-A; outline: as §3
[21] = Effect of ethanol on inhibition of the fragment reaction in the presence of 20 uM of compound was determined from Expt-B; outline: as §3
[22] = Effect of methanol on inhibition of the fragment reaction in the presence of 10 uM of compound was determined from Expt-A; outline: as §3
[23] = Effect of methanol on inhibition of the fragment reaction in the presence of 20 uM of compound was determined from Expt-B; outline: as §3
[24] = Effect of ethanol on inhibition of the fragment reaction in the presence of 200 uM of compound was determined
[25] = Effect of methanol on inhibition of the fragment reaction in the presence of 200 uM of compound was determined
[26] = Effect of 2-propanol on inhibition of the fragment reaction in the presence of 200 uM of compound was determined
[27] = Ability to inhibit the growth of Escherichia coli (MRE600) by 50% was determined. Activity represent the ratio of ED50 of sparsomycin to the ED50 of the compound; format: functional; outline: as §7

Structure (SMILES) | EC50 (Escherichia coli [1]) [µM] | EC50 (Escherichia coli [2]) [µM] | EC50 (Escherichia coli [3]) [µM] | IC50 (L1210) [µM] | EC50 (Saccharomyces cerevisiae [4]) [µM] | EC50 (Saccharomyces cerevisiae [5]) [µM] | Ratio [6] | EC50 [7] [µM] | other results
CSC[S@@+]([O-])C[C@H](CO)NC(=O)/C=C/c1c(C)[nH]c(=O)[nH]c1=O | 13 | 2000 | 700 | 5.8 | 65 | 2000 | 0.92 | – | –
Cc1nc(O)nc(O)c1/C=C/C(=O)N[C@@H](CO)C[S@+]([O-])CCl | 5000 | 2000 | 5000 | 30 | 5000 | 2500 | 0.01 | 5000 | –
Cc1nc(O)nc(O)c1/C=C/C(=O)N[C@@H](CO)C[S@@+]([O-])CCl | 0.65 | 450 | 7.6 | 0.29 | 17 | 220 | 0.55 | 5000 | –
CSC[S+]([O-])CC(CO)NC(=O)/C=C\c1cnc(O)nc1O (stereo not drawn) | – | – | – | – | – | – | 0.47 | – | –
CCC[S+]([O-])CC(CO)NC(=O)/C=C/c1c(C)nc(O)nc1O (stereo not drawn) | 0.23 | 140 | 4.5 | 0.75 | 6.2 | 42 | 0.3 | 1000 | –
CCCCCCCCCC[S+]([O-])CC(CO)NC(=O)/C=C/c1c(C)nc(O)nc1O (stereo not drawn) | 0.08 | 1.8 | 5000 | 0.14 | 700 | 0.2 | 3.6 | 30 | inhibition [8]: 15%; inhibition [9]: 12%; inhibition [10]: 35%; inhibition [11]: 44%
Cc1nc(O)nc(O)c1/C=C/C(=O)NC(CO)CSC[S+](C)[O-] (stereo not drawn) | 160 | 2000 | 750 | 180 | 350 | 2000 | – | – | Ratio [12]: 0.4
Cc1nc(O)nc(O)c1/C=C/C(=O)NC(CO)C[S+]([O-])CSCc1ccccc1 (stereo not drawn) | 0.13 | 0.6 | 7.6 | 0.11 | 2.6 | 0.6 | 1 | 60 | Inhibition [13]: 20%; Inhibition [14]: 54%; Inhibition [15]: 29%; Inhibition [16]: 25%
CSC[S@@+]([O-])C[C@@H](CO)NC(=O)/C=C/c1c(C)[nH]c(=O)[nH]c1=O (racemic) | 100 | 2000 | 1000 | 300 | 1000 | 2000 | 0.01 | – | –
CSCSC[C@@H](CO)NC(=O)/C=C/c1c(C)nc(O)nc1O | 1000 | 2000 | 1000 | 300 | 550 | 2000 | 0.01 | – | –
CSC[S@+]([O-])C[C@@H](CO)NC(=O)/C=C/c1c(C)nc(O)nc1O | 40 | 2000 | 1000 | 300 | 650 | 2000 | 0.32 | – | –
CSC[S@+]([O-])C[C@H](CO)NC(=O)/C=C/c1c(C)[nH]c(=O)[nH]c1=O | 0.1 | 8.5 | 3.2 | 0.4 | 2.8 | 5.2 | 1 | 900 | Inhibition [17]: 64%; Inhibition [18]: 76%; Inhibition [19]: 86%; Inhibition [20]: 91%; Inhibition [21]: 92%; Inhibition [22]: 57%; Inhibition [23]: 64%
CCCCCCCCSC[S+]([O-])CC(CO)NC(=O)/C=C/c1c(C)nc(O)nc1O (stereo not drawn) | 0.25 | 1.6 | 60 | 0.1 | 300 | 1.3 | 2.5 | – | Inhibition [24]: 30%; Inhibition [25]: 42%; Inhibition [26]: 6%
CSCSC[C@H](CO)NC(=O)/C=C/c1c(C)nc(O)nc1O | 7 | 2000 | 550 | 12.8 | 150 | 2000 | – | – | Ratio [27]: 1.8
CSC[S+]([O-])CC(CO)NC(=O)/C=C/c1cnc(O)nc1O (stereo not drawn) | 50 | 600 | 30 | 12.7 | 50 | 1000 | 0.27 | – | –
